Measured values from ChEMBL document CHEMBL2396616, “Development and characterization of a promising fluorine-18 labelled radiopharmaceutical for in vivo imaging of fatty acid amide hydrolase” (Bioorg Med Chem, 2013).

Key:
[1] = target: T1, Fatty-acid amide hydrolase 1 (Rattus norvegicus, UniProt P97612); test: Inhibition of FAAH in rat brain homogenates using [3H]anandamide as substrate preincubated for 60 mins by liquid scintillation spectroscopy
T1 sequence (P97612 whole entry): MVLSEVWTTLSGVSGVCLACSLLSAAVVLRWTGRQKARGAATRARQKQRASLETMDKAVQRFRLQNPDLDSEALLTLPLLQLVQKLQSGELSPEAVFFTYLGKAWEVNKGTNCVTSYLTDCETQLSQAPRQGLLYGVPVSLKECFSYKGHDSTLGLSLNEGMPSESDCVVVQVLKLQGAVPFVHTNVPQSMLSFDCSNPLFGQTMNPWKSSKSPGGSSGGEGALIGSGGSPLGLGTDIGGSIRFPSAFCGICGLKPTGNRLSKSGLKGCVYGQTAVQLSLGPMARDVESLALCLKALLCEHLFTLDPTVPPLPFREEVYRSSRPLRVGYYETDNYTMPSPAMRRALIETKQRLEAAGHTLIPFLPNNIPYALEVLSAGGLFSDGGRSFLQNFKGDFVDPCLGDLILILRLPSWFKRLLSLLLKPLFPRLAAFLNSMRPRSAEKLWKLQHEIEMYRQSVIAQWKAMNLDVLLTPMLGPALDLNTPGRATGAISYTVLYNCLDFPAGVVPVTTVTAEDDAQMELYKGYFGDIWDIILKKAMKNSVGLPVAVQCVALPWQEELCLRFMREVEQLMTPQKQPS

[2] = Irreversible biodistribution in iv dosed rat brain parenchyma after 2 to 40 mins by gamma counting in presence of FAAH inhibitor URB597; format: ADME, organism-based; conditions: in vivo
Procedure, shortened: (§1)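 After tail-vein radiotracer, rats (n=4–6/group) killed at 2, 10 or 40 min. Whole brain rinsed in saline and homogenised in cold 80% acetonitrile/0.01% aq HCl. Centrifuged and extracted three times in total. Pooled supernatant (unbound) and pellet (bound) counted separately. […] Mean ± SD.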

Hippocampus [3] = test: Drug uptake in Sprague-Dawley rat hippocampus at 0.7 to 0.8 nmol/kg, iv after 40 mins by autoradiography analysis; format: ADME, organism-based; conditions: in vivo
Procedure, shortened: (§2)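 Male Sprague-Dawley rats (310–330 g) got 45–55 MBq radiotracer (0.7–0.8 nmol/kg) by tail vein. Pretreated 40 min earlier with vehicle (5% Tween80/saline) or PF-04457845 0.5 mg/kg ip. Killed 40 min post-injection. Brains frozen, cut into 20-μm coronal sections at −20°C, dried, exposed to film for 6 days.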

[4] = Drug uptake in Sprague-Dawley rat cerebellar cortex at 0.7 to 0.8 nmol/kg, iv after 40 mins by autoradiography analysis in presence of FAAH inhibitor PF-04457845; format: ADME, organism-based; conditions: in vivo; procedure, shortened: as §2
Cortex [5] = test: Drug uptake in Sprague-Dawley rat cortex at 0.7 to 0.8 nmol/kg, iv after 40 mins by autoradiography analysis; format: ADME, organism-based; conditions: in vivo; procedure, shortened: as §2
Cortex [6] = test: Biodistribution in rat brain cortex at < 1 nmol/kg, iv after 40 mins by gamma counting; format: ADME, organism-based; conditions: in vivo
Procedure, shortened: (§3)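 [18F]radiotracer, 3–4 MBq (0.2–1 nmol/kg), given by tail vein in 0.3 mL 10% ethanol/citrate buffer pH 6 to restrained conscious rats. Decapitation at set times. Regions excised, blotted, weighed. Gamma counting decay-corrected to injection against injected-dose standards. Reported as SUV (%ID/g […] body weight kg), mean ± SD, n=4/group. Blocked groups vs vehicle by Student's t test.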

[7] = Drug uptake in Sprague-Dawley rat amygdaloid nuclei at 0.7 to 0.8 nmol/kg, iv after 40 mins by autoradiography analysis in presence of FAAH inhibitor PF-04457845; format: ADME, organism-based; conditions: in vivo; procedure, shortened: as §2
[8] = Irreversible biodistribution in iv dosed rat brain parenchyma after 40 mins by gamma counting; format: ADME, organism-based; conditions: in vivo; procedure, shortened: as §1
Brain [9] = test: Biodistribution in rat brain at < 1 nmol/kg, iv after 2 to 40 mins by gamma counting in presence of FAAH inhibitor PF-04457845; format: ADME, organism-based; conditions: in vivo; procedure, shortened: as §3
Cortex [10] = test: Drug uptake in Sprague-Dawley rat cortex at 0.7 to 0.8 nmol/kg, iv after 40 mins by autoradiography analysis in presence of FAAH inhibitor PF-04457845; format: ADME, organism-based; conditions: in vivo; procedure, shortened: as §2
[11] = Drug uptake in Sprague-Dawley rat thalamic nuclei at 0.7 to 0.8 nmol/kg, iv after 40 mins by autoradiography analysis in presence of FAAH inhibitor PF-04457845; format: ADME, organism-based; conditions: in vivo; procedure, shortened: as §2
Hypothalamus [12] = test: Biodistribution in rat brain hypothalamus at < 1 nmol/kg, iv after 40 mins by gamma counting; format: ADME, organism-based; conditions: in vivo; procedure, shortened: as §3
Hypothalamus [13] = test: Biodistribution in rat brain hypothalamus at < 1 nmol/kg, iv after 2 mins by gamma counting; format: ADME, organism-based; conditions: in vivo; procedure, shortened: as §3
Plasma [14] = test: Drug metabolism in rat plasma after 30 mins; format: ADME, cell-free; conditions: 0.5 h
Procedure, shortened: (§4)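 Radiotracer incubated in vitro in rat or human plasma for 30 min at ambient temperature. Decomposition assessed by radio-HPLC.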

[15] = Drug metabolism in rat brain after 10 mins; format: ADME, tissue-based; conditions: read-out: Drug metabolism
Procedure, shortened: (§5)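 Rats given radiotracer iv, killed at 10 min. Trunk blood taken into heparin, plasma separated and acidified with 10% v/v acetic acid. Plasma and brain homogenate extracts analysed directly by reverse-phase radio-HPLC for parent vs metabolites.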

[16] = Drug metabolism in human plasma after 30 mins; format: ADME, cell-free; conditions: read-out: Drug metabolism; procedure, shortened: as §4
Hippocampus [17] = test: Drug uptake in Sprague-Dawley rat hippocampus at 0.7 to 0.8 nmol/kg, iv after 40 mins by autoradiography analysis in presence of FAAH inhibitor PF-04457845; format: ADME, organism-based; conditions: in vivo; procedure, shortened: as §2
[18] = Irreversible biodistribution in iv dosed rat brain parenchyma after 10 mins by gamma counting; format: ADME, organism-based; conditions: in vivo; procedure, shortened: as §1
[19] = Irreversible biodistribution in iv dosed rat brain parenchyma after 2 mins by gamma counting; format: ADME, organism-based; conditions: in vivo; procedure, shortened: as §1
Cortex [20] = test: Drug uptake in Sprague-Dawley rat cerebellar cortex at 0.7 to 0.8 nmol/kg, iv after 40 mins by autoradiography analysis; format: ADME, organism-based; conditions: in vivo; procedure, shortened: as §2
Cortex [21] = test: Biodistribution in rat brain cortex at < 1 nmol/kg, iv after 2 mins by gamma counting; format: ADME, organism-based; conditions: in vivo; procedure, shortened: as §3
[22] = Drug uptake in Sprague-Dawley rat thalamic nuclei at 0.7 to 0.8 nmol/kg, iv after 40 mins by autoradiography analysis; format: ADME, organism-based; conditions: in vivo; procedure, shortened: as §2
Plasma [23] = test: Drug metabolism in rat plasma after 10 mins; format: ADME, cell-free; procedure, shortened: as §5
Brain [24] = test: Biodistribution in rat brain at < 1 nmol/kg, iv after 2 to 40 mins by gamma counting in presence of FAAH inhibitor URB597; format: ADME, organism-based; conditions: in vivo; procedure, shortened: as §3
[25] = Drug uptake in Sprague-Dawley rat amygdaloid nuclei at 0.7 to 0.8 nmol/kg, iv after 40 mins by autoradiography analysis; format: ADME, organism-based; conditions: in vivo; procedure, shortened: as §2

## O=C(NCCCCCF)Oc1cccc(C2=NCCO2)c1
[1]
  IC50: 0.82 nM

## O=C(NCCCCC[18F])Oc1cccc(C2=NCCO2)c1
[2]
  Drug uptake: 24%
Hippocampus [3]
  Drug uptake: Active
[4]
  Drug uptake: Not Active
Cortex [5]
  Drug uptake: Active
Cortex [6]
  SUV: 4.55
[7]
  Drug uptake: Not Active
[8]
  Drug uptake: 90%
Brain [9]
  Drug uptake: Not Active
Cortex [10]
  Drug uptake: Not Active
[11]
  Drug uptake: Not Active
Hypothalamus [12]
  SUV: 1.59
Hypothalamus [13]
  SUV: 1.74
Plasma [14]
  Drug metabolism: > 50%
[15]
  metabolised at 10 min: 50%
[16]
  metabolised at 0.5 h: < 5%
Hippocampus [17]
  Drug uptake: Not Active
[18]
  Drug uptake: 94%
[19]
  Drug uptake: 91%
Cortex [20]
  Drug uptake: Active
Cortex [21]
  SUV: 3.9
[22]
  Drug uptake: Active
Plasma [23]
  Drug metabolism: > 95%
Brain [24]
  Drug uptake: Not Active
[25]
  Drug uptake: Active
